ChEMBL document CHEMBL1140145, “Identification of non-nucleoside DNA synthesis inhibitors of vaccinia virus by high-throughput screening” (J Med Chem, 2008)
Activity calls are given as the source filed them. The calls are words filed in the database; no cut-off is given here.

Assays:
Vaccinia virus [1] = experiment: Antiviral activity against Vaccinia virus WR in BSC1 cells assessed as retention of antiviral potency by measuring exogenous double stranded DNA trapping; format: functional, organism-based; settings: Orthopoxvirus vaccinia, BSC-1
Vaccinia virus [2] = experiment: Inhibition of Vaccinia virus DNA synthesis in by rapid plate assay; format: functional, organism-based; settings: Orthopoxvirus vaccinia
[3] = Cytotoxicity against african green monkey BSC1 cells after 120 hrs WST-1 based assay; format: cell-based, BSC-1; settings: chlorocebus aethiops, read-out: TC50
Outline: (§1)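 Uninfected BS-C-1 cells in phenol red-free medium, seeded 5000 (20 h), 1000 (3-day) or 200 (5-day) cells/well, exposed next day to compound in two-fold serial dilutions (top 200 µM; 1% DMSO final) at 37°C. WST-1 added 30 min, A450 read. Triplicates; percent cytotoxicity vs DMSO fitted four-parameter sigmoidal for TC50.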

[4] = Cytotoxicity against african green monkey BSC1 cells after 20 hrs WST-1 based assay; format: cell-based, BSC-1; settings: chlorocebus aethiops, read-out: TC50; outline: as §1
[5] = Cytotoxicity against african green monkey BSC1 cells after 72 hrs WST-1 based assay; format: cell-based, BSC-1; settings: chlorocebus aethiops, read-out: TC50; outline: as §1
[6] = Selectivity index, TC50 for african green monkey BSC1 cells after 20 hrs to EC50 for Vaccinia virus WR in BSC1 cells after 20 hrs by cell protection assay; format: toxicity, cell-based, BSC-1; settings: read-out: Selectivity Index
Vaccinia virus [7] = experiment: Antiviral activity against Vaccinia virus WR in BSC1 cells assessed as reduction in plaque formation after 20 hrs; format: functional, organism-based; settings: Orthopoxvirus vaccinia, BSC-1, 20 h
Vaccinia virus [8] = experiment: Antiviral activity against Vaccinia virus WR in BSC1 cells assessed as protection from virus-induced lysis of cell monolayer after 20 hrs; format: functional, organism-based; settings: Orthopoxvirus vaccinia, BSC-1, 20 h
Vaccinia virus [9] = experiment: Antiviral activity against Vaccinia virus WR in BSC1 cells assessed as protection from virus-induced lysis of cell monolayer up to 200 uM after 20 hrs; format: functional, organism-based; settings: Orthopoxvirus vaccinia, BSC-1
[10] = Cytotoxicity against african green monkey BSC1 cells up to 200 uM after 20 to 120 hrs WST-1 based assay; format: cell-based; settings: chlorocebus aethiops, bsc-1; outline: as §1
Vaccinia virus [11] = experiment: Antiviral activity against Vaccinia virus WR in BSC1 cells assessed as reduction in plaque formation up to 200 uM after 20 hrs; format: functional, organism-based; settings: Orthopoxvirus vaccinia, BSC-1
[12] = Selectivity index, TC50 for african green monkey BSC1 cells after 72 hrs to EC50 for Vaccinia virus WR in BSC1 cells after 72 hrs by cell protection assay; format: toxicity, cell-based, BSC-1; settings: read-out: Selectivity Index

Row | Structure (SMILES) | Activity (Vaccinia virus [1]) | IC50 (Vaccinia virus [2]) [µM] | CC50 at 120 h [3] [µM] | CC50 at 20 h [4] [µM] | CC50 at 72 h [5] [µM] | selectivity ratio at 20 h [6] | EC50 (Vaccinia virus [7]) [µM] | EC50 (Vaccinia virus [8]) [µM] | Activity (Vaccinia virus [9]) | Activity [10] | Activity (Vaccinia virus [11]) | selectivity ratio at 72 h [12]
1 | N=C1/C(=C/c2coc3ccccc3c2=O)C(=O)N=C2SC=NN12 | Active | 75 | 50 | > 200 | > 200 | > 1 | – | – | – | – | – | –
2 | CC(=O)n1c2ccccc2c2nc(C)sc21 | Active | 111 | 75 | > 200 | > 200 | > 1 | 100 | – | – | – | – | –
3 | O=C(Nc1ccccc1C(=O)O)OCC1c2ccccc2-c2ccccc21 | Active | 26 | 20 | > 200 | 40 | > 1.9 | 75 | – | – | – | – | –
4 | N=C1S/C(=C/c2ccco2)C(=O)N1c1nccs1 | Active | 32 | 50 | > 100 | > 100 | > 1.2 | 75 | 80 | – | – | – | –
5 | N/N=C1\CCCc2c1[nH]c1ccc(C(=O)NN)cc21 | inactive | – | – | > 200 | 35 | – | 100 | 193 | – | – | – | –
6 | O=C1/C(=C/C2CCCO2)CC/C1=C\C1CCCO1 (centres undefined) | Active | 239 | 50 | > 100 | > 100 | > 1 | 50 | 100 | – | – | – | –
7 | Cc1cc(OC(=O)c2ccco2)nc(SCc2c(Cl)cccc2Cl)n1 | Active | 52 | > 100 | > 100 | > 100 | > 2 | 75 | 100 | – | – | – | –
8 | Nc1ccn(C[C@@H](CO)OCP(=O)(O)O)c(=O)n1 [CIDOFOVIR] | Active | – | 300 | > 500 | > 500 | > 3.8 | 50 | – | – | – | – | –
9 | COc1ccc(-c2cc3ccccn3c2C(=O)c2cccnc2)c(OC)c1 | inactive | 25 | 60 | > 200 | 152 | > 2.3 | 100 | 87 | – | – | – | –
10 | OC(CN1CCNCC1)Cn1c2ccc(Br)cc2c2cc(Br)ccc21 (centres undefined) | – | 6.3 | – | – | – | – | – | – | inactive | Toxic | inactive | –
11 | Cc1ccc2oc(-c3ccccc3)c/c(=N\CCO)c2c1 | inactive | 25 | 12 | > 200 | – | > 3.5 | 40 | 57 | – | – | – | –
12 | Cc1cc(/N=C/c2cc(Cl)cc(Cl)c2O)no1 | Active | 30 | 20 | > 200 | 50 | > 2.1 | 75 | 95 | – | – | – | –
13 | O=C(O)Cn1c2ccc(Cl)cc2c2nc3ccccc3nc21 | Active | – | 30 | > 100 | 13 | – | 50 | 100 | – | – | – | –
14 | CCNc1nc(SCc2ccc(Cl)cc2)nc2sc3c(c12)CCN(C)C3 | Active | 129 | 5 | 115 | – | 2.6 | 15 | 45 | – | – | – | –
15 | Cc1ccc2c(Sc3ccc(Cl)cc3)c(C(=O)O)[nH]c2c1 | Active | 43 | 120 | > 200 | 174 | > 1.5 | 75 | – | – | – | – | –
16 | CC1=CC(C)(C)N=C(Nc2nc(C)c3cc(C)cc(C)c3n2)N1 | – | 5.3 | – | – | – | – | – | – | inactive | Toxic | inactive | –
17 | Cc1c(/N=C/c2cc(Br)cc(Br)c2O)cccc1C(=O)O | Active | 26 | 20 | > 200 | 38 | > 2 | 75 | 100 | – | – | – | –
18 | O=C(O)c1ccc(CS(=O)(=O)c2ccccc2)o1 | – | 7.4 | – | – | – | – | – | – | inactive | Toxic | inactive | –
19 | COc1ccc2nc(NC(=N)N)nc(C)c2c1 | – | 7.4 | – | – | – | – | – | – | inactive | Toxic | inactive | –
20 | Cc1csc2c(N3CCN(C(=O)NC(C)(C)C)CC3)ncnc12 | Active | 12 | 40 | 157 | – | 3.1 | 15 | 50 | – | – | – | –
21 | CN(C)CCc1cc2c(c3c1ccc1ccccc13)OCO2 | – | 5.4 | – | – | – | – | – | – | inactive | Toxic | inactive | –
22 | COC(=O)c1cccc2c1-c1ccccc1/C2=N\O | Active | 108 | 20 | 127 | – | 13.2 | 10 | 9.6 | – | – | – | 3.2
23 | CN(C)c1ccc(-c2cccc(-c3ccc(N(C)C)cc3)[o+]2)cc1 | – | 3 | – | – | – | – | – | – | inactive | Toxic | inactive | –
24 | CCN1CCN(c2ccc(Nc3ccnc4cc5ccccc5cc34)cc2)CC1 | – | 0.5 | – | – | – | – | – | – | inactive | Toxic | inactive | –
25 | CC(C)Nc1ccc(Nc2ccnc3cc4ccccc4cc23)cc1 | – | 4.1 | – | – | – | – | – | – | inactive | Toxic | inactive | –
26 | Cc1ccc2nc(Cl)c3cc(C(=O)N(CCN(C)C)Cc4ccco4)sc3c2c1 | – | 10 | – | – | – | – | – | – | inactive | Toxic | inactive | –
27 | CCn1c2ccccc2c2ccc(/C=N/n3cnnc3)cc21 | Active | 131 | 3 | > 200 | 36 | > 4 | 50 | 50 | – | – | – | –
28 | CCOC(=O)CCc1c(CC(=O)OCC)c[nH]c1/C=N/O.Cl | – | 3.8 | – | – | – | – | – | – | inactive | Toxic | inactive | –
29 | CCC/N=c1\cc(-c2ccccc2)oc2ccc(C)cc12 | inactive | – | 10 | > 200 | – | – | 25 | 57 | – | – | – | –
